Published values collected from several papers.
Lines come from different studies, so protocols differ.
Target: Ephrin type-A receptor 4 (EPHA4, Homo sapiens, UniProt P54764)

Structure (SMILES) | test | conditions | remaining binding
CNC(=O)c1ccc(Nc2ncc(C(F)(F)F)c(NCc3nccnc3N(C)S(C)(=O)=O)n2)cc1 | cell-free assay, competition with immobilised ligand | 0.1 µM | 99%
FC(F)(F)Oc1cccc(-c2cnc3ccc(-c4ccncc4)nn23)c1 | cell-free assay, competition with immobilised ligand | 5 µM | 92%
O=C1NC(c2ccccn2)Sc2ccccc21 (stereo not shown) | cell-free assay, competition with immobilised ligand | 1 µM | 89%
O=C(NCC1CCOCC1)c1n[nH]cc1NC(=O)c1c(F)cccc1F | binding, competition with immobilised ligand | 1 µM | 100%
CN(CCCC(F)(F)F)c1nccc(-c2cnn3ncccc23)n1 | binding | 1 µM | 100%
C[C@@H]1CN(c2cc(-c3n[nH]c4ccc(OC5(C)CC5)cc34)ncn2)C[C@H](C)O1 | cell-free assay, competition with immobilised ligand | 0.1 µM | 89%
Nc1ncc2c(n1)-c1c([nH]c3ccc(C#CC4CC4)cc13)CCCC2 | binding, competition with immobilised ligand | 1 µM | 100%
Cc1cnn2ncc(-c3ccnc(N(C)C)n3)c2c1 | binding | 1 µM | 96%
O=C(NCc1ncc(C(F)(F)F)cc1Cl)c1ccc2c(c1)C1(CCS(=O)(=O)CC1)[C@H](C1CC1)N2S(=O)(=O)c1ccc(F)cc1 | cell-free assay, competition with immobilised ligand | 1 µM | 100%
COc1cnc(Nc2cccc(S(N)(=O)=O)c2)nc1N1CCN(c2ccccc2)CC1 | binding, competition with immobilised ligand | 1 µM | 97%
C[C@@H]1CCN(c2nccc(-c3cnn4ncccc34)n2)C1 | binding | 1 µM | 100%
O=C(Nc1ccc(Oc2ccc(F)cc2)cc1)N1CCc2ncccc2[C@H]1c1ccc(F)cc1 | cell-free assay, competition with immobilised ligand | 1 µM | 100%
O=C(c1ccc(Nc2ncc(Cl)c(-c3ccc(Cl)s3)n2)cc1)N1CCC(N2CCCC2)CC1 | binding, competition with immobilised ligand | 1 µM | 84%
CC1CCCN1c1nccc(-c2cnn3ncccc23)n1 (stereo not shown) | binding | 1 µM | 97%
O=C(N1CCS(=O)(=O)CC1)N1C[C@H](c2ccc(OC(F)(F)F)cc2)C[C@H](c2nc(C3CC3)no2)C1 | cell-free assay, competition with immobilised ligand | 1 µM | 100%
CN(C)c1nccc(-c2cnn3ncccc23)n1 | binding | 1 µM | 99%
O=C(NCCCN1CCOCC1)c1ccc(Nc2nccc(-c3cc4ccccc4s3)n2)cc1 | binding, competition with immobilised ligand | 1 µM | 82%
Cc1c(NC(=O)c2cc(C(N)=O)nc3cc(F)ccc23)c(C(F)(F)F)nn1Cc1ccc(C(C)(C)C)cc1 | cell-free assay, competition with immobilised ligand | 1 µM | 100%
COc1ccnn2ncc(-c3ccnc(N(C)C)n3)c12 | binding | 1 µM | 95%
O=C(c1ccc(Nc2ncc(Cl)c(-c3cc4ccccc4s3)n2)cc1)N1CCC(N2CCCC2)CC1 | binding, competition with immobilised ligand | 1 µM | 65%
N[C@H]1CCN(c2nccc(-c3cnn4ncccc34)n2)C1 | binding | 1 µM | 100%
c1cncc(-c2cccc(Nc3nccc(NC4CCCCC4)n3)c2)c1 | binding, competition with immobilised ligand | 10 µM | 100%
